In ChEMBL document CHEMBL5154895, “Mechanistic Studies and In Vivo Efficacy of an Oxadiazole-Containing Antibiotic” (J Med Chem, 2022):
Values after ≈ are worked out from the molar mass of the structure shown. Active and inactive are the calls of the source. No cut-off for these calls is given here.

What was measured:
Staphylococcus aureus [1] = assay: Downregulation of nucleoside permease protein expression in Staphylococcus aureus measured after 2 hrs by LC-MS/MS analysis; type: functional
Method in brief: (§1)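 S. aureus ATCC 25923 at OD600 0.6 exposed to compound or DMSO control for 2 h at 37°C, normalized to OD600 1.1 and PBS-washed. Cells were pressure-cycling lysed in 100 mM ammonium bicarbonate, and 50 μg protein was acetone-precipitated, reduced and alkylated, then Trypsin/Lys-C digested and C18-desalted. About 1 μg peptides went to LC-MS/MS. Label-free quantitation kept proteins present in all 3 samples, filtered at p <0.05.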

Staphylococcus aureus [2] = assay: Upregulation of CHAP domain-containing protein expression in Staphylococcus aureus measured after 2 hrs by LC-MS/MS analysis; type: functional; method in brief: as §1
[3] = Toxicity in Balb/c mouse infected with methicillin-resistant Staphylococcus aureus USA300 assessed as hemorrhage administered topically twice daily 2 days post infection and measured after 5 days post compound treatment by H and E staining based histopathological analysis; conditions: in vivo, topical_or_ocular, 120 h, time 5 day
Method in brief: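 MRSA USA300-infected punch wounds in mice, n=5. Topical 2% agent or petroleum jelly vehicle twice daily from day 2 for 5 days. The left wound was formalin-fixed, cut into 4-μm sections and H&E-stained. Whole slides were scanned and assessed by a board-certified veterinary pathologist for necrosis, inflammation, haemorrhage and related features.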

Staphylococcus aureus [4] = assay: Downregulation of peptide ABC transporter permease protein expression in Staphylococcus aureus measured after 2 hrs by LC-MS/MS analysis; type: functional; method in brief: as §1
Staphylococcus aureus [5] = assay: Downregulation of GloB protein expression in Staphylococcus aureus assessed as log2 of fold change in protein level measured after 2 hrs by LC-MS/MS analysis relative to control; type: functional
Method in brief: (§2)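 S. aureus ATCC 25923 at OD600 0.6 was treated with compound or DMSO for 2 h at 37 °C, normalised to OD600 1.1, and washed in PBS. Cells were pressure-lysed in 100 mM ammonium bicarbonate, then acetone-precipitated, reduced with DTT, alkylated with iodoacetamide, and digested with trypsin/Lys-C. Peptides were desalted and run on LC-MS/MS. Label-free quantitation used proteins present in all 3 samples, filtered at p<0.05 against DMSO.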

Staphylococcus aureus [6] = assay: Upregulation of acyl phosphatase expression in Staphylococcus aureus measured after 2 hrs by LC-MS/MS analysis; type: functional; method in brief: as §1
Staphylococcus aureus [7] = assay: Upregulation of siderophore biosynthesis protein SbnF in Staphylococcus aureus measured after 2 hrs by LC-MS/MS analysis; type: functional; method in brief: as §1
Staphylococcus aureus [8] = assay: Downregulation of multifunctional 2,3-cyclic-nucleotide 2-phosphodiesterase/5-nucleotidase/3-nucleotidase protein expression in Staphylococcus aureus measured after 2 hrs by LC-MS/MS analysis; type: functional; method in brief: as §1
Staphylococcus aureus [9] = assay: Downregulation of holo-ACP synthase protein expression in Staphylococcus aureus measured after 2 hrs by LC-MS/MS analysis; type: functional; method in brief: as §2
Staphylococcus aureus [10] = assay: Downregulation of Als protein expression in Staphylococcus aureus assessed as log2 of fold change in protein level measured after 2 hrs by LC-MS/MS analysis relative to control; type: functional; method in brief: as §2
Enterococcus faecium = assay: Antibacterial activity against vancomycin-resistant Enterococcus faecium ATCC 700221 assessed as inhibition of bacterial growth incubated for 18 to 20 hrs by broth microdilution method; type: functional; conditions: time 18-20 hrs
Method in brief: (§3)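 Broth microdilution per CLSI. Enterococci were diluted to about 5×10^5 CFU/mL in TSB and incubated aerobically with serial dilutions of agent at 37 °C for 18–20 h. MIC was read visually as the lowest concentration with no visible growth.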

Staphylococcus aureus [11] = assay: Upregulation of glycine cleavage system protein H expression in Staphylococcus aureus measured after 2 hrs by LC-MS/MS analysis; type: functional; method in brief: as §1
Staphylococcus aureus [12] = assay: Upregulation of 30S ribosomal protein S20 expression in Staphylococcus aureus measured after 2 hrs by LC-MS/MS analysis; type: functional; method in brief: as §1
Staphylococcus aureus [13] = assay: Downregulation of uroporphyrinogen-III C-methyltransferase protein expression in Staphylococcus aureus measured after 2 hrs by LC-MS/MS analysis; type: functional; method in brief: as §1
Staphylococcus aureus [14] = assay: Downregulation of PyrF protein expression in Staphylococcus aureus assessed as log2 of fold change in protein level measured after 2 hrs by LC-MS/MS analysis relative to control; type: functional; method in brief: as §2
Staphylococcus aureus [15] = assay: Downregulation of LipA protein expression in Staphylococcus aureus assessed as log2 of fold change in protein level measured after 2 hrs by LC-MS/MS analysis relative to control; type: functional; method in brief: as §2
Staphylococcus aureus [16] = assay: Upregulation of dihydroxyacetone kinase subunit L expression in Staphylococcus aureus measured after 2 hrs by LC-MS/MS analysis; type: functional; method in brief: as §1
Staphylococcus aureus [17] = assay: Upregulation of MecA protein expression in Staphylococcus aureus assessed as log2 of fold change in protein level measured after 2 hrs by LC-MS/MS analysis relative to control; type: functional; method in brief: as §1
Staphylococcus aureus [18] = assay: Antibacterial activity against methicillin-resistant Staphylococcus aureus NRS 385 assessed as inhibition of bacterial growth incubated for 18 to 20 hrs by broth microdilution method; type: functional; conditions: time 18-20 hrs
Method in brief: (§4)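 Broth microdilution per CLSI. Inoculum was set to 0.5 McFarland and diluted in CAMHB to about 5×10^5 CFU/mL. Serial dilutions of agent were incubated aerobically at 37 °C for 18–20 h. MIC was read visually as the lowest concentration with complete growth inhibition.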

Staphylococcus aureus [19] = assay: Downregulation of SdrD protein expression in Staphylococcus aureus assessed as log2 of fold change in protein level measured after 2 hrs by LC-MS/MS analysis relative to control; type: functional; method in brief: as §2
Staphylococcus aureus [20] = assay: Antibacterial activity against vancomycin-resistant Staphylococcus aureus 9 assessed as inhibition of bacterial growth incubated for 18 to 20 hrs by broth microdilution method; type: functional; conditions: time 18-20 hrs; method in brief: as §4
Staphylococcus aureus [21] = assay: Downregulation of sodium ABC transporter permease protein expression in Staphylococcus aureus measured after 2 hrs by LC-MS/MS analysis; type: functional; method in brief: as §1
Staphylococcus aureus [22] = assay: Upregulation of IsdI protein expression in Staphylococcus aureus assessed as log2 of fold change in protein level measured after 2 hrs by LC-MS/MS analysis relative to control; type: functional; method in brief: as §1
Staphylococcus aureus [23] = assay: Antibacterial activity against methicillin-resistant Staphylococcus aureus NRS123 assessed as inhibition of bacterial growth incubated for 18 to 20 hrs by broth microdilution method; type: functional; conditions: time 18-20 hrs; method in brief: as §4
Staphylococcus aureus [24] = assay: Upregulation of zinc ABC transporter ATP-binding protein expression in Staphylococcus aureus measured after 2 hrs by LC-MS/MS analysis; type: functional; method in brief: as §1
Staphylococcus aureus [25] = assay: Downregulation of carboxylesterase protein expression in Staphylococcus aureus measured after 2 hrs by LC-MS/MS analysis; type: functional; method in brief: as §2
Staphylococcus aureus [26] = assay: Downregulation of copper-translocating P-type ATPase protein expression in Staphylococcus aureus measured after 2 hrs by LC-MS/MS analysis; type: functional; method in brief: as §2
Enterococcus faecalis = assay: Antibacterial activity against vancomycin-resistant Enterococcus faecalis ATCC 51299 assessed as inhibition of bacterial growth incubated for 18 to 20 hrs by broth microdilution method; type: functional; conditions: time 18-20 hrs; method in brief: as §3
Staphylococcus aureus [27] = assay: Upregulation of haptoglobin-binding heme uptake protein HarA expression in Staphylococcus aureus measured after 2 hrs by LC-MS/MS analysis; type: functional; method in brief: as §1
Staphylococcus aureus [28] = assay: Antibacterial activity against Staphylococcus aureus MRSA ATCC 33592 assessed as inhibition of bacterial growth incubated for 18 to 20 hrs by broth microdilution method; type: functional; conditions: time 18-20 hrs
Method in brief: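 Broth microdilution per CLSI. Inoculum at 0.5 McFarland, diluted in cation-adjusted Mueller Hinton broth to about 5 × 10^5 CFU/mL. Serial compound dilutions incubated aerobically at 37° C for 18–20 hours. MIC taken as the lowest concentration completely inhibiting visible growth.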

Staphylococcus aureus [29] = assay: Downregulation of DNA-binding response regulator protein expression in Staphylococcus aureus measured after 2 hrs by LC-MS/MS analysis; type: functional; method in brief: as §2

Which Activity (Staphylococcus aureus [1]) does the source give for `CC1CC(C)CN(S(=O)(=O)c2ccc(C(=O)Nc3nnc(-c4ccc(C(F)(F)F)cc4)o3)cc2)C1` (stereo unspecified) here?
Its Activity is “Active”.

And the Activity (Staphylococcus aureus [2])?
The Activity was “Active”.

And the Activity [3]?
Its Activity is “Toxic”.

And the Activity (Staphylococcus aureus [4])?
Its Activity is “Active”.

What about the log2FC (Staphylococcus aureus [5]) of the same compound?
Its log2FC is -2.

What about the Activity (Staphylococcus aureus [6]) of the same compound?
The Activity was “Active”.

What about the Activity (Staphylococcus aureus [7]) of the same compound?
The Activity was “Active”.

And the Activity (Staphylococcus aureus [8])?
The Activity was “Active”.

And the Activity (Staphylococcus aureus [9])?
The Activity was “Active”.

What about the log2FC (Staphylococcus aureus [10]) of the same compound?
Its log2FC is -2.7.

And the MIC (Enterococcus faecium)?
The MIC was 0.25 µg/mL (≈ 0.492 µM).

And the Activity (Staphylococcus aureus [11])?
The Activity was “Active”.

What about the Activity (Staphylococcus aureus [12]) of the same compound?
The Activity was “Active”.

What about the Activity (Staphylococcus aureus [13]) of the same compound?
The Activity was “Active”.

What about the log2FC (Staphylococcus aureus [14]) of the same compound?
Its log2FC is -2.2.

What about the log2FC (Staphylococcus aureus [15]) of the same compound?
The log2FC was -2.

What about the Activity (Staphylococcus aureus [16]) of the same compound?
The Activity was “Active”.

What about the log2FC (Staphylococcus aureus [17]) of the same compound?
The log2FC was 2.

And the MIC (Staphylococcus aureus [18])?
The MIC was 0.25 µg/mL (≈ 0.492 µM).

And the log2FC (Staphylococcus aureus [19])?
The log2FC was -2.

What about the MIC (Staphylococcus aureus [20]) of the same compound?
Its MIC is 0.25 µg/mL (≈ 0.492 µM).

What about the Activity (Staphylococcus aureus [21]) of the same compound?
The Activity was “Active”.

What about the log2FC (Staphylococcus aureus [22]) of the same compound?
Its log2FC is 3.2.

And the MIC (Staphylococcus aureus [23])?
Its MIC is 0.25 µg/mL (≈ 0.492 µM).

What about the Activity (Staphylococcus aureus [24]) of the same compound?
The Activity was “Active”.

And the Activity (Staphylococcus aureus [25])?
The Activity was “Active”.

And the Activity (Staphylococcus aureus [26])?
Its Activity is “Active”.

And the MIC (Enterococcus faecalis)?
Its MIC is 0.25 µg/mL (≈ 0.492 µM).

And the Activity (Staphylococcus aureus [27])?
The Activity was “Active”.

What about the MIC (Staphylococcus aureus [28]) of the same compound?
The MIC was 0.25 µg/mL (≈ 0.492 µM).

What about the Activity (Staphylococcus aureus [29]) of the same compound?
Its Activity is “Active”.
